Data on one molecule can be found in ChEMBL document CHEMBL4834426, “Antimalarial Benzimidazole Derivatives Incorporating Phenolic Mannich Base Side Chains Inhibit Microtubule and Hemozoin Formation: Structure-Activity Relationship and In Vivo Oral Efficacy Studies” (J Med Chem, 2021).

Series [1] has as its system Plasmodium falciparum. The series is described as follows: Antiplasmodial activity against […] Plasmodium falciparum NF54 late gametocytes transfected with GFP-Luc […] at 1 uM incubated for 48 hrs by microscopy based luciferase reporter gene assay relative to control. In kind it is functional. An outline of the steps: (§1)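 NF54-Pfs16-GFP-Luc gametocytes, assays set up day 5 (early, stage II/III) or day 10 (late, stage IV/V). Culture at 2−3% gametocytemia, 1.5% hematocrit, 48 h drug exposure at 37 °C under 90% N₂/5% O₂/5% CO₂. Lysates mixed with luciferin; bioluminescence read with 10 s integration. Dual-point: one biological repeat in technical triplicate. Methylene blue (5 μM) reference.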
(In general: Reporter assays use an easily measured gene product as a stand-in for the process of interest.)

A further series concerns CHO. The series is described as follows: Cytotoxicity against CHO cells assessed as inhibition of cell viability by MTT assay. In kind it is cell-based. To be noted: Cricetulus griseus. (Formazan colour is commonly taken as a measure of viable cells.)
Series [2] deals with Hemozoin. The series is described as follows: Inhibition of Beta-hematin in early ring stage Plasmodium falciparum parasitized red blood cells assessed as hemozoin formation formation after 32 hrs by Giemsa staining based haemocytometric counting method.
Series [3] concerns Plasmodium falciparum. Briefly: Antimalarial activity against asexual blood stage multi drug-resistant Plasmodium falciparum K1 infected in erythrocytes assessed as reduction in parasitemia incubated up to 72 hrs by [3H]hypoxanthine incorporation assay. In kind it is functional, organism-based. An outline of the steps:
(§2)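 [³H]-Hypoxanthine incorporation assay (modified) on asexual blood-stage P. falciparum in vitro. IC₅₀ values are means of ≥2 independent experiments.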

In series [4] the test system is Plasmodium falciparum NF54. Briefly: Inhibition of tubulin polymerization in asexual blood stage Plasmodium falciparum NF54 at 600 nM incubated for 24 hrs by tubulin tracker Oregon Green staining method. An outline of the steps:
(§3)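 Treatment at 600 nM for asexual parasites (~1% parasitemia, 5% hematocrit, sorbitol-synchronized rings) or 2400 nM for early gametocytes (~2% gametocytemia, 2% hematocrit, 20% I/60% II/20% III). 24 h at 37 °C, 90% N₂/5% CO₂/5% O₂, DMSO <0.1%. Stained with 250 nM Tubulin Tracker Oregon Green 488 for 30 min and Hoechst (100 nM) for 10 min. PBS-washed, imaged live by confocal microscopy. Colchicine (20 μM) positive control.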

In series [5] the test system is Hemozoin. The series is described as follows: Inhibition of beta-hematin formation […] incubated for 5 hrs by NP40 detergent-mediated assay. An outline of the steps: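 Cell-free β-hematin formation assay in NP-40 (305.5 μM) lipid-mimic medium. Compounds from 20 mM stock serially diluted across wells, in duplicate. Hematin suspended in 1 M acetate buffer pH 4.8; plates incubated ~5 h at 37 °C. Then pyridine solution (with HEPES pH 7.4) and acetone added; absorbance at 405 nm. IC₅₀ by curve fit.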

The test system of series [6] is Plasmodium falciparum. Briefly: Antiplasmodial activity against […] Plasmodium falciparum NF54 early gametocytes transfected with GFP-Luc […] incubated for 48 hrs by microscopy based luciferase reporter gene assay relative to control. It is filed as functional, organism-based. To be noted: NF54, 48 h. An outline of the steps: (§4)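 Transgenic NF54-Pfs16-GFP-Luc gametocytes, read by luciferase reporter. Early assays were set up on day 5 (50% stage II/50% stage III) and late assays on day 10 (40% stage IV/60% stage V). Luciferin was added to lysates at room temperature and bioluminescence read. Methylene blue (5 μM) was the reference. Single-point screens at 1 and 5 μM used n=1 in technical triplicate. IC₅₀ came from a normalized nonlinear fit, n≥3 in triplicate.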

Series [7] can be described thus: AUC (0 to t) in Balb/c mouse at 3 mg/kg, iv measured up to 24 hrs by LC-MS/MS analysis. It is filed as ADME, organism-based. Details: dose 3 mg/kg, time <=24. To be noted: in vivo. An outline of the steps: (§5)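 Intravenous dosing in male Balb/c mice, fed ad libitum. Tail-vein blood sampled into heparinized tubes at 0.17, 0.5, 1, 3, 5, 7, 9 and 24 h, frozen at −80 °C. Blood extracted by acetonitrile protein precipitation with internal standard; LC−MS/MS quantitation, LOQ 2 ng/mL. Noncompartmental analysis based on curve stripping.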

Series [8] has as its system Plasmodium falciparum. Briefly: Antiplasmodial activity against […] Plasmodium falciparum NF54 early gametocytes transfected with GFP-Luc […] at 5 uM incubated for 48 hrs by microscopy based luciferase reporter gene assay relative to control. It is filed as functional. An outline of the steps: as §1

Series [9] in a line: Selectivity index, ratio of IC50 for Cytotoxicity against CHO cells assessed as inhibition of cell viability by MTT assay to IC50 for antimalarial activity against asexual blood stage Plasmodium falciparum NF54 assessed as reduction in parasitemia incubated up to 72 hrs by [3H]hypoxanthine incorporation assay. In kind it is toxicity, cell-based. To be noted: hamster, read-out: Selectivity Index. An outline of the steps: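 Selectivity index is IC₅₀(CHO)/IC₅₀(NF54). […] IC₅₀ came from nonlinear dose-response fitting. Parasite IC₅₀ came from the [³H]-hypoxanthine assay.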

The nature of series [10]: Metabolic stability in human liver microsomes assessed as compound remaining at 1 uM incubated for 30 mins by LC-MS/MS analysis. It is filed as ADME, Microsome. To be noted: read-out: Stabilty. An outline of the steps: (§6)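 Single-point design: 1 μM compound with 0.4 mg/mL liver microsomes in 0.1 M phosphate buffer pH 7.4 for 30 min. Quenched with ice-cold acetonitrile containing carbamazepine internal standard, centrifuged, analyzed by LC−MS/MS. Percent remaining from internal-standard-corrected peak areas at 30 min versus 0 min. Propranolol, midazolam and MMV390048 as controls.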
In general terms: Liver microsomes are a subcellular fraction often used to study metabolism.

A short description of series [11]: Kinetic solubility of the compound in pH 6.5 incubated for 24 hrs by HPLC-DAD analysis. It is filed as physicochemical. To be noted: buffer, read-out: Kinetic_solubility. An outline of the steps:
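Miniaturized shake-flask method. 10 mM DMSO stock dried down, phosphate buffer pH 6.5 added, shaken 24 h at 25 °C. Centrifuged 3500g for 15 min; supernatant analyzed by HPLC-DAD against 10−220 μM DMSO calibration curve. Reserpine, hydrocortisone and MMV390048 as controls.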

Series [12] concerns Plasmodium falciparum. The series is described as follows: Antiplasmodial activity against […] Plasmodium falciparum NF54 late gametocytes transfected with GFP-Luc […] at 5 uM incubated for 48 hrs by microscopy based luciferase reporter gene assay relative to control. In kind it is functional. An outline of the steps: as §1

Series [13] has as its system Plasmodium falciparum. Briefly: Antimalarial activity against asexual blood stage drug-sensitive Plasmodium falciparum NF54 infected in erythrocytes assessed as reduction in parasitemia incubated up to 72 hrs by [3H]hypoxanthine incorporation assay. In kind it is functional, organism-based. An outline of the steps: as §2
Series [14] deals with Plasmodium falciparum NF54. Briefly: Inhibition of tubulin polymerization in asexual stage (I) Plasmodium falciparum NF54 early gametocytes at 2400 nM incubated for 24 hrs by tubulin tracker Oregon Green staining method. An outline of the steps:
as §3

Series [15] in a line: Half life in Balb/c mouse at 10 mg/kg, po measured up to 24 hrs by LC-MS/MS analysis. In kind it is ADME, organism-based. To be noted: in vivo. An outline of the steps:
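Male Balb/c mice, not fasted, food and water ad libitum; single oral dose. Tail-vein blood into heparinized tubes at 0.5, 1, 3, 5, 7, 9 and 24 h, stored at −80 °C. Whole blood protein-precipitated with acetonitrile containing internal standard, analyzed by LC−MS/MS (LOQ 2 ng/mL). Parameters by noncompartmental analysis with curve stripping. Mean of three mice per point.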

The subject of series [16] is Plasmodium falciparum. Briefly: Antiplasmodial activity against […] Plasmodium falciparum NF54 late gametocytes transfected with GFP-Luc […] incubated for 48 hrs by microscopy based luciferase reporter gene assay relative to control. In kind it is functional, organism-based. To be noted: NF54, 48 h. An outline of the steps: as §4

Series [17] can be described thus: Clearance in Balb/c mouse at 3 mg/kg, iv measured up to 24 hrs by LC-MS/MS analysis. It is filed as ADME, organism-based. To be noted: in vivo. An outline of the steps:
as §5

Series [18] in a line: Metabolic stability in rat liver microsomes assessed as compound remaining at 1 uM incubated for 30 mins by LC-MS/MS analysis. In kind it is ADME, Microsome. To be noted: read-out: Stabilty. An outline of the steps: as §6

Active and inactive are the calls of the source. No cut-off for these calls is given here. Bounds are passed on as bounds.

For the molecule `CCNCc1cc(Cl)cc(Nc2nc3cc(F)c(F)cc3n2Cc2ccc(C(F)(F)F)cc2)c1O`, the inhibition – broadly, how much of the control response was suppressed – at 1 µM with Plasmodium falciparum [1] was 0%. In addition, the IC50 (commonly the concentration at which inhibition is half-maximal) is > 50000 nM in the series with CHO; 80 nM in the series with Plasmodium falciparum [3]; 18100 nM in the series on Hemozoin [5]; 460 nM in the series on Plasmodium falciparum [6]; 190 nM in the series on Plasmodium falciparum [13]; > 5000 nM in the series on Plasmodium falciparum [16]. Also, in the series on Hemozoin [2], the outcome was inactive. Further, in series [4], the inhibition entry was “Active”. The AUCt in series [7] came out at 443 µmol·min/L. The inhibition at 5 µM in the series with Plasmodium falciparum [8] amounted to 91%; in the series on Plasmodium falciparum [12], 0%. Besides, the selectivity ratio at 72 h in [9] is > 263. Moreover, the remaining at 0.5 h, 1 µM was > 99% in series [10] and 98% in [18]. The solubility kinetic at 24 h in series [11] was < 5 µM. For the same molecule, the inhibition result in [14] is “inactive”. Also, in [15], the half-life (usually how long it takes for the measured level to halve) was 8.3 h. Further, the clearance (in general, the rate of elimination divided by the concentration) in [17] came out at 12.6 mL/min/kg.
